{"source": "ChEMBL document CHEMBL4229344", "about": "(Eur J Med Chem, 2018)", "key": {"[1]": {"target": "Ribosomal protein S6 kinase alpha-2 (Homo sapiens) (UniProt Q15349)", "experiment": "Binding affinity to wild-type human partial length C-terminal RSK3 kinase domain 2 (V403 to K700 residues) expressed in bacterial expression system assessed as residual binding level at 1 uM by Kinomescan method relative to control"}, "[2]": {"target": "Dual specificity protein kinase CLK3 (Homo sapiens) (UniProt P49761)", "experiment": "Binding affinity to wild-type human full length CLK3 (M1 to R490 residues) expressed in bacterial expression system assessed as residual binding level at 1 uM by Kinomescan method relative to control", "outline": "(§1)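 KINOMEscan competition binding against 468 purified kinases/mutants, test compound at 1 µM; residual binding relative to control.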"}, "[3]": {"target": "Serine/threonine-protein kinase/endoribonuclease IRE1 (Homo sapiens) (UniProt O75460)", "sequence (O75460 19-977 limits assumed)": "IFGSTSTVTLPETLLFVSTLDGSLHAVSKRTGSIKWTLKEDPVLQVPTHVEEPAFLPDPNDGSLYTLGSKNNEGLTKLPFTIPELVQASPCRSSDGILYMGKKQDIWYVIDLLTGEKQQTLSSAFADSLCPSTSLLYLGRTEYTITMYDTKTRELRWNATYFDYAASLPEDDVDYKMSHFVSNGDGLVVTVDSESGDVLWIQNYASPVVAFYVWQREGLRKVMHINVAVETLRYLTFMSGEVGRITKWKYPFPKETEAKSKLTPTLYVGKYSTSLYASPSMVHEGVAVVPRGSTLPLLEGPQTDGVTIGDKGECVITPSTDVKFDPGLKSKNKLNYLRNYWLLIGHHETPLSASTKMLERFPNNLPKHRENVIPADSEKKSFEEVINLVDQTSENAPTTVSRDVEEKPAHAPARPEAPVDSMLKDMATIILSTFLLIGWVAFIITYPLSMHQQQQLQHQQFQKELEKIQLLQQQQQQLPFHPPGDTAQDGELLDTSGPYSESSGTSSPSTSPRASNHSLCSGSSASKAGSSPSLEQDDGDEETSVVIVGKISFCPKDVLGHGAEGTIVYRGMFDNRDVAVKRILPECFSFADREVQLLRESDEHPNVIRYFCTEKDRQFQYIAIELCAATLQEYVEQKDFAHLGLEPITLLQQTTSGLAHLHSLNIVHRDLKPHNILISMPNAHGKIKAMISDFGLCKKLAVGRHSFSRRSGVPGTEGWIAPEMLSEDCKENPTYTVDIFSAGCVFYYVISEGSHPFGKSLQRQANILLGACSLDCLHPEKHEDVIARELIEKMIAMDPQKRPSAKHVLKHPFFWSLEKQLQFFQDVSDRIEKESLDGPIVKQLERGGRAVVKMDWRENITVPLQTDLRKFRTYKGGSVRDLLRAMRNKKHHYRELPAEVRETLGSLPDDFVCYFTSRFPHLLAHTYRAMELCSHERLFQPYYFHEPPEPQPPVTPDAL", "experiment": "Binding affinity to wild-type human partial length ERN1 (S551 to E852 residues) expressed in mammalian expression system assessed as residual binding level at 1 uM by Kinomescan method relative to control"}, "[4]": {"target": "Mitotic checkpoint serine/threonine-protein kinase BUB1 (Homo sapiens) (UniProt O43683)", "sequence (O43683 whole entry, looked up, the tested form may be a part)": "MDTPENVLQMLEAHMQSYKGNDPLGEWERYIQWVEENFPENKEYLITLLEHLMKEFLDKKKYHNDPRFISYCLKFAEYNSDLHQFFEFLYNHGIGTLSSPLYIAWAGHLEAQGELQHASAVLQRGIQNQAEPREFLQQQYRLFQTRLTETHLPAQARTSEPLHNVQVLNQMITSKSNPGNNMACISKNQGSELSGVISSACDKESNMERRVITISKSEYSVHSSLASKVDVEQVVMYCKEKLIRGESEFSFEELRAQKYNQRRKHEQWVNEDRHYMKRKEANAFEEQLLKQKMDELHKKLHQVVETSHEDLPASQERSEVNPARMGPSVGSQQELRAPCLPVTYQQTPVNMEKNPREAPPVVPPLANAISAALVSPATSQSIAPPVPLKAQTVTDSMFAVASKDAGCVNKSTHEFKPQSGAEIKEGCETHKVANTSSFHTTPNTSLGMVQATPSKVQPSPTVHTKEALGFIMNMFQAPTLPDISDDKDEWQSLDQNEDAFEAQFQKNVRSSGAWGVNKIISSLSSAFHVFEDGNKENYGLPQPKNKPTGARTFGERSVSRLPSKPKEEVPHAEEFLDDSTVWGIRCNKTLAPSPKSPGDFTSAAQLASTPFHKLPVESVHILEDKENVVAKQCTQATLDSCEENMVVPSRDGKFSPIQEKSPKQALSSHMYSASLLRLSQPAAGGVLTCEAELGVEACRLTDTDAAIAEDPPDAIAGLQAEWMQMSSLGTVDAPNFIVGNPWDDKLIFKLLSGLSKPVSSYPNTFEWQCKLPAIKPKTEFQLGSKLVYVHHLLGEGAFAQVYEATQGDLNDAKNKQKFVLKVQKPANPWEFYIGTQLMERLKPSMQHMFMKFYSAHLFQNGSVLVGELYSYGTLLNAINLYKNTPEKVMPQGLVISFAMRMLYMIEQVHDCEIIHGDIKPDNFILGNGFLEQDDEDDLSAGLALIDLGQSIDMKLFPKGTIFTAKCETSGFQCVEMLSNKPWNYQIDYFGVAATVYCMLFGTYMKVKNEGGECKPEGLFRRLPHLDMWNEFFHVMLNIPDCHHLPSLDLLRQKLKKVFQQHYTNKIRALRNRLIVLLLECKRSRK", "experiment": "Binding affinity to wild-type human partial length BUB1 (Q724 to K1085 residues) expressed in mammalian expression system assessed as residual binding level at 1 uM by Kinomescan method relative to control"}, "[5]": {"target": "Cyclin-dependent kinase 18 (Homo sapiens) (UniProt Q07002)", "sequence (Q07002 whole entry, the tested form may be a part)": "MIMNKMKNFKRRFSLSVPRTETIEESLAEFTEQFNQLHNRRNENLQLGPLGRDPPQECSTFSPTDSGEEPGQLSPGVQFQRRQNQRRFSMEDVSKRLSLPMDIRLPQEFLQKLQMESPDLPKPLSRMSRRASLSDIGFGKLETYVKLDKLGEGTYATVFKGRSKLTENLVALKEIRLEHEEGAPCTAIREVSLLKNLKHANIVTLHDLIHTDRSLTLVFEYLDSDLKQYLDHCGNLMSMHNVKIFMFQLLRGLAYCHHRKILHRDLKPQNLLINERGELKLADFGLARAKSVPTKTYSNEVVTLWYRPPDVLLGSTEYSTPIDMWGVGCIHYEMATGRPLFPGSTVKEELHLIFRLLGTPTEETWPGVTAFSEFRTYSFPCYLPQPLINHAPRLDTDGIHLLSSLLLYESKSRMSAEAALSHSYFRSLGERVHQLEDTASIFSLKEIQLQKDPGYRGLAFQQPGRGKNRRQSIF", "experiment": "Binding affinity to wild-type human full length PCTK3 (M3 to F474 residues) expressed in bacterial expression system assessed as residual binding level at 1 uM by Kinomescan method relative to control", "outline": "(§2)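 Single-concentration KINOMEscan (DiscoverX) binding screen at 1 μM against a panel of 468 purified kinases and mutants. The read-out is binding relative to control.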"}, "[6]": {"target": "Serine/threonine-protein kinase 26 (Homo sapiens) (UniProt Q9P289)", "experiment": "Binding affinity to wild-type human full length MST4 (M1 to P416 residues) expressed in mammalian expression system assessed as residual binding level at 1 uM by Kinomescan method relative to control", "outline": "as §2"}, "[7]": {"tested_on": "Fibroblast growth factor receptor 3 (Homo sapiens), P22607 [G697C]", "experiment": "Binding affinity to human partial length FGFR3 G697C mutant (R442 to S771 residues) expressed in bacterial expression system assessed as residual binding level at 1 uM by Kinomescan method relative to control", "outline": "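Kinome-wide single-concentration binding screen (KINOMEscan) at 1 μM against a panel of 468 purified kinases and mutants. Read-out is relative binding of each kinase compared with control. Selectivity across the panel was summarised as an S(10) score.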"}, "[8]": {"target": "Casein kinase I isoform alpha (Homo sapiens) (UniProt P48729)", "experiment": "Binding affinity to wild-type human partial length CSNK1A1 (M1 to L450 residues) expressed in mammalian expression system assessed as residual binding level at 1 uM by Kinomescan method relative to control", "outline": "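Kinome-wide competition binding screen against a panel of 468 purified kinases/mutants, with the test compound at a single concentration of 1 μM. Read-out is the relative binding activity of each kinase in the presence of compound.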"}, "[9]": {"target": "Serine/threonine-protein kinase D1 (Homo sapiens) (UniProt Q15139)", "sequence (Q15139 whole entry, the tested form may be a part)": "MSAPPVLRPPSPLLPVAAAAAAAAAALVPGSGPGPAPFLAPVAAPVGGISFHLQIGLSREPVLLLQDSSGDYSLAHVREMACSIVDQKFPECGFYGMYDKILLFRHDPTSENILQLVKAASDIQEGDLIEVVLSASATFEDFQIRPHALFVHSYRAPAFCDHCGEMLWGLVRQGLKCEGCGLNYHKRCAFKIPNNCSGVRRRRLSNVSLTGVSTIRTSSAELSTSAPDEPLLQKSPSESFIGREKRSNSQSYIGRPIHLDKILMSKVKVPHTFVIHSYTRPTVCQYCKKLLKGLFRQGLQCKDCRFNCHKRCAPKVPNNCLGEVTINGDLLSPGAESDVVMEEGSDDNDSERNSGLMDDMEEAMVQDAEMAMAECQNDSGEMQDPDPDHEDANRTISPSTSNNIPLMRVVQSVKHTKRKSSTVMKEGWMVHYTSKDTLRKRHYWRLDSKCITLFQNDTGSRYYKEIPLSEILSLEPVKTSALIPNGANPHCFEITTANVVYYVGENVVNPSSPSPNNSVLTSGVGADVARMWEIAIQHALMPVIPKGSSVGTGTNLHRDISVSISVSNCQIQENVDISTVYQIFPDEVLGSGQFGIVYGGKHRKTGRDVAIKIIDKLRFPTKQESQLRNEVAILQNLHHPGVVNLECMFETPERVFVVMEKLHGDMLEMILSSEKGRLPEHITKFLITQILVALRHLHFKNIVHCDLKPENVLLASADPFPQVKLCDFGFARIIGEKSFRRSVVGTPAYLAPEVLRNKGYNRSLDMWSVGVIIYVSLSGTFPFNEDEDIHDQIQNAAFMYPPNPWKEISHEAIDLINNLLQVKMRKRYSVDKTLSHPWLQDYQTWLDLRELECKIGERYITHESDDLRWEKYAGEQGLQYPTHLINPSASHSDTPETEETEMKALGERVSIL", "experiment": "Binding affinity to wild-type human partial length PRKD1 (G551 to E870 residues) expressed in bacterial expression system assessed as residual binding level at 1 uM by Kinomescan method relative to control", "outline": "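KINOMEscan competition binding against a panel of 468 purified kinases/mutants, compound tested at 1 μM; readout is relative binding activity versus control.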"}, "[10]": {"experiment": "Half life in Sprague-Dawley rat at 1 mg/kg, iv", "type": "ADME, organism-based", "settings": "in vivo"}, "[11]": {"target": "Receptor tyrosine-protein kinase erbB-3 (Homo sapiens) (UniProt P21860)", "experiment": "Binding affinity to wild-type human partial length ERBB3 (G684 to A987 residues) expressed in mammalian expression system assessed as residual binding level at 1 uM by Kinomescan method relative to control"}, "[12]": {"target": "MAP/microtubule affinity-regulating kinase 3 (Homo sapiens) (UniProt P27448)", "experiment": "Binding affinity to wild-type human full length MARK3 (M1 to L729 residues) expressed in bacterial expression system assessed as residual binding level at 1 uM by Kinomescan method relative to control", "outline": "as §1"}, "[13]": {"target": "Serine/threonine-protein kinase WNK3 (Homo sapiens) (UniProt Q9BYP7)", "experiment": "Binding affinity to wild-type human partial length WNK3 (M1 to D434 residues) expressed in mammalian expression system assessed as residual binding level at 1 uM by Kinomescan method relative to control"}, "[14]": {"target": "Mitogen-activated protein kinase kinase kinase kinase 1 (Homo sapiens) (UniProt Q92918)", "experiment": "Binding affinity to wild-type human full length HPK1 (M1 to R799 residues) expressed in bacterial expression system assessed as residual binding level at 1 uM by Kinomescan method relative to control", "outline": "as §1"}, "[15]": {"target": "Tyrosine-protein kinase JAK3 (Homo sapiens) (UniProt P52333)", "experiment": "Binding affinity to wild-type human partial length JAK3 JH1 catalytic domain (I781 to S1124 residues) expressed in mammalian expression system assessed as residual binding level at 1 uM by Kinomescan method relative to control"}, "[16]": {"target": "Mitogen-activated protein kinase kinase kinase 2 (Homo sapiens) (UniProt Q9Y2U5)", "sequence (Q9Y2U5 whole entry, the tested form may be a part)": "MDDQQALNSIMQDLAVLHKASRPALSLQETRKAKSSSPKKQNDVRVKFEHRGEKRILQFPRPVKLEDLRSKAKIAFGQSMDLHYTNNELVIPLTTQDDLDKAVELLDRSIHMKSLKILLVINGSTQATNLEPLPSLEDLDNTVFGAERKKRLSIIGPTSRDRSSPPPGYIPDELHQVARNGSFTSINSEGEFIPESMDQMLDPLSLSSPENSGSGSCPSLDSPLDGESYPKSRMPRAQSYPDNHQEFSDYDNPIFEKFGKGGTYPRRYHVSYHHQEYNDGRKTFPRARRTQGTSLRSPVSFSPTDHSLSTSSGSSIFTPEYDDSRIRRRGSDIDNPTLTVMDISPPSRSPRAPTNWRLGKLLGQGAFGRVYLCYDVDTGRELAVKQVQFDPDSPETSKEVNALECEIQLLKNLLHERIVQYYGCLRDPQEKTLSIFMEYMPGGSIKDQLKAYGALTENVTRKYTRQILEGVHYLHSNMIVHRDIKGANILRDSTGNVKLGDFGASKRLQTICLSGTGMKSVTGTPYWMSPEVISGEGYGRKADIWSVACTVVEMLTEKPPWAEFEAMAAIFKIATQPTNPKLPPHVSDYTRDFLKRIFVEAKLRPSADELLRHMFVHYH", "experiment": "Binding affinity to wild-type human partial length MAP3K2 (S315 to H619 residues) expressed in mammalian expression system assessed as residual binding level at 1 uM by Kinomescan method relative to control"}, "[17]": {"target": "SRSF protein kinase 3 (Homo sapiens) (UniProt Q9UPE1)", "experiment": "Binding affinity to wild-type human partial length SRPK3 (P41 to P567 residues) expressed in bacterial expression system assessed as residual binding level at 1 uM by Kinomescan method relative to control"}, "[18]": {"tested_on": "EOL1", "experiment": "Antitumor activity against human EOL-1 cells xenografted in nu/nu mouse assessed as reduction in tumor cell proliferation at 25 to 100 mg/kg/day, ip by KI-67-staining based microscopic analysis", "type": "functional, organism-based", "outline": "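Female nu/nu mice (6 weeks) given subcutaneous right-flank injection of 5 million EOL-1 cells in PBS/Matrigel 1:1. At 200–400 mm3 tumors, randomized to groups of 6 and dosed daily i.p. for 14 days at 25, 50 or 100 mg/kg/d in 0.5% methylcellulose/0.4% Tween80. Tumor volume = W²×L/2, measured daily.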"}, "[19]": {"target": "Serine/threonine-protein kinase 17B (Homo sapiens) (UniProt O94768)", "experiment": "Binding affinity to wild-type human full length DRAK2 (M1 to C372 residues) expressed in bacterial expression system assessed as residual binding level at 1 uM by Kinomescan method relative to control", "outline": "as §1"}, "[20]": {"target": "Ribosomal protein S6 kinase alpha-6 (Homo sapiens) (UniProt Q9UK32)", "sequence (Q9UK32 whole entry, the tested form may be a part)": "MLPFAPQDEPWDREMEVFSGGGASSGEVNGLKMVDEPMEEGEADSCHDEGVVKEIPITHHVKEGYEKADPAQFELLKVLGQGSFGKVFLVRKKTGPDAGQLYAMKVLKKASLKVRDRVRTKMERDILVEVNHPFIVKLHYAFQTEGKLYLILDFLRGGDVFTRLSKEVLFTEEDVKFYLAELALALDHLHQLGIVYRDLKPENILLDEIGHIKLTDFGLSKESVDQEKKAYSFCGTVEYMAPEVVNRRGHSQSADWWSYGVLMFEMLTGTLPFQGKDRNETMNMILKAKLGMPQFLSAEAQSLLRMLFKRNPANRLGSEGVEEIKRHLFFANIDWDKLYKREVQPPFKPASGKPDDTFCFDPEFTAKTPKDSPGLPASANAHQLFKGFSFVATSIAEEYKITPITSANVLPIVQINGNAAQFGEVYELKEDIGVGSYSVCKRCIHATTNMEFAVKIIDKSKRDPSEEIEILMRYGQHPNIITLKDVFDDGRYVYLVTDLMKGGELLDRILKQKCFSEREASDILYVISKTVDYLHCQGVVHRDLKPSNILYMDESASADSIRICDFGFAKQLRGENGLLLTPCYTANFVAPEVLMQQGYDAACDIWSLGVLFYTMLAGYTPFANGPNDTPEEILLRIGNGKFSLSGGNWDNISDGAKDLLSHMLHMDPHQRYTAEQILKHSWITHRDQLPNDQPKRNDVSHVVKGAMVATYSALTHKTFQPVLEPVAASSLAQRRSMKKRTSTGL", "experiment": "Binding affinity to wild-type human partial length C-terminal RSK4 kinase domain 2 (I401 to Y711 residues) expressed in bacterial expression system assessed as residual binding level at 1 uM by Kinomescan method relative to control"}, "[21]": {"target": "Cyclin-dependent kinase 16 (Homo sapiens) (UniProt Q00536)", "experiment": "Binding affinity to wild-type human partial length PCTK1 (G160 to A474 residues) expressed in mammalian expression system assessed as residual binding level at 1 uM by Kinomescan method relative to control"}}, "note": "Calls of active or inactive are those of the source. The calls are words filed in the database; no cut-off is given here.", "data": [{"smiles": "Cc1ccc(NC(=O)c2ccc(CN(CCN(C)C)C(=O)c3cccnc3)cc2)cc1Nc1nccc(-c2cccnc2)n1", "values": [{"measurement": "Activity", "setting": "[1]", "result": 88, "unit": "%"}, {"measurement": "Activity", "setting": "[2]", "result": 94, "unit": "%"}, {"measurement": "Activity", "setting": "[3]", "result": 96, "unit": "%"}, {"measurement": "Activity", "setting": "[4]", "result": 100, "unit": "%"}, {"measurement": "Activity", "setting": "[5]", "result": 95, "unit": "%"}, {"measurement": "Activity", "setting": "[6]", "result": 99, "unit": "%"}, {"measurement": "Activity", "setting": "[7]", "result": 100, "unit": "%"}, {"measurement": "Activity", "setting": "[8]", "result": 87, "unit": "%"}, {"measurement": "Activity", "setting": "[9]", "result": 75, "unit": "%"}, {"measurement": "half-life", "setting": "[10]", "result": 2.05, "unit": "h"}, {"measurement": "Activity", "setting": "[11]", "result": 95, "unit": "%"}, {"measurement": "Activity", "setting": "[12]", "result": 80, "unit": "%"}, {"measurement": "Activity", "setting": "[13]", "result": 100, "unit": "%"}, {"measurement": "Activity", "setting": "[14]", "result": 94, "unit": "%"}, {"measurement": "Activity", "setting": "[15]", "result": 100, "unit": "%"}, {"measurement": "Activity", "setting": "[16]", "result": 100, "unit": "%"}, {"measurement": "Activity", "setting": "[17]", "result": 85, "unit": "%"}, {"measurement": "Activity", "setting": "[18]", "result": "Active"}, {"measurement": "Activity", "setting": "[19]", "result": 94, "unit": "%"}, {"measurement": "Activity", "setting": "[20]", "result": 100, "unit": "%"}, {"measurement": "Activity", "setting": "[21]", "result": 100, "unit": "%"}]}]}
